According to PMC3831729 (Indian Journal of Pharmaceutical Sciences, 2013):
In brackets after ≈: the same amount, converted by molar mass.

Key:
Bacillus lentus = assay: Zone of inhibition, disk diffusion; format: cell-based
[1] = test system: M. tuberculosis H37Rv versus NIH 3T3; assay: Selectivity index; set-up: species or system Mycobacterium tuberculosis; details: IC50 NIH 3T3 / MIC M. tuberculosis H37Rv
Outline: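 SI = IC50/MIC. MIC against M. tuberculosis H37Rv came from broth microdilution microplate alamar blue assay (MABA), with compounds tested at 100-1.56 μg/ml. […] IC50 was derived by nonlinear regression of % inhibition against log10 concentration.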

[2] = test system: M. tuberculosis H37Rv (MTB); assay: Microplate alamar blue assay; format: cell-based, Mycobacterium tuberculosis; details: MABA, screened at 100-1.56 μg/ml; - indicates no inhibition
Coryne bacterium = assay: Zone of inhibition, disk diffusion; format: cell-based
Rhodospirillum rubrum = assay: MIC, two-fold serial dilution; format: cell-based; details: 24 h, read-out: R. ruberum MIC× 10^−3
Vibrio cholerae = assay: MIC, two-fold serial dilution; format: cell-based; details: 24 h, read-out: V. cholerae MIC× 10^−3
Candida albicans = assay: MIC, two-fold serial dilution; format: cell-based; details: read-out: C. albicans MIC× 10^−3
Outline: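 Fungal MIC determined by two-fold serial dilution, with clotrimazole as reference standard. Growth was scored visually after 72-96 h incubation. MIC was taken as the lowest concentration with no visible growth.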

Escherichia coli = assay: Zone of inhibition, disk diffusion; format: cell-based; details: E. coli, 100 μg/disk

Structure (SMILES): CC(=O)NCN1N=C(C)C(=NNn2c(-c3ccccc3)nc3ccccc3c2=O)C1=O [QP9, N-{[-3-methyl-5-oxo-4-[2-(4-oxo-2-phenyl-3,4-dihydroquinazolin-3-yl)hydrazin-1-ylidene]-4,5-dihydro-1H-pyrazol-1-yl]methyl}acetamide]
- B. lentus % of I (Bacillus lentus): 95%
- Selective Index (SI) (SI=IC50/MIC) [1]: 18.16

Structure (SMILES): O=C1NN=C(N=Cc2ccccc2O)C1=NNn1c(-c2ccccc2)nc2ccccc2c1=O [QSP2, 3-{2-[-3-[-[(2-hydroxyphenyl)methylidene]amino]-5-oxo-4,5-dihydro-1H-pyrazol-4-ylidene]hydrazin-1-yl}-2-phenyl-3,4-dihydroquinazolin-4-one]
- Selective Index (SI) (SI=IC50/MIC) [1]: 16.32

Structure (SMILES): O=C(O)c1cn(C2CC2)c2cc(N3CCNCC3)c(F)cc2c1=O [CFN, ciprofloxacin]
- TB Activity MIC×10^-3 (MTB37RV) [2]: 09.40 ×10^-3 μM/ml

Structure (SMILES): CC1=NN(CNc2ccc(Cl)cc2)C(=O)C1=NNn1c(-c2ccccc2)nc2ccccc2c1=O [QP4, 3-{2-[-1-{[(4-chlorophenyl)amino]methyl}-3-methyl-5-oxo-4,5-dihydro-1H-pyrazol-4-ylidene] hydrazin-1-yl}-2-phenyl-3,4-dihydroquinazolin-4-one]
- C. bacterium % of I (Coryne bacterium): 90%

Structure (SMILES): CC[C@@H](CO)NCCN[C@@H](CC)CO [Ethambutol, ethambutol]
- TB Activity MIC×10^-3 (MTB37RV) [2]: 07.60 ×10^-3 μM/ml

Structure (SMILES): O=C1NN=C(N=Cc2ccc(O)c(O)c2)C1=NNn1c(-c2ccccc2)nc2ccccc2c1=O [QSP4, 3-{2-[-3-[-[(3,4-dihydroxyphenyl)methylidene]amino]-5-oxo-4,5-dihydro-1H-pyrazol-4-ylidene] hydrazin-1-yl}-2-phenyl-3,4-dihydroquinazolin-4-one]
- MIC (Rhodospirillum rubrum): 26.7 µM (≈ 12.5 µg/mL)
- MIC (Vibrio cholerae): 26.7 µM (≈ 12.5 µg/mL)
- MIC (Candida albicans): 26.7 µM (≈ 12.5 µg/mL)

Structure (SMILES): CC1=NN(CNc2ccc(C(=O)O)cc2)C(=O)C1=NNn1c(-c2ccccc2)nc2ccccc2c1=O [QP6, 4-({[-3-methyl-5-oxo-4-[2-(4-oxo-2-phenyl-3,4-dihydroquinazolin-3-yl)hydrazin-1-ylidene]-4,5-dihydro-1H-pyrazol-1-yl]methyl}amino)benzoic acid]
- C. bacterium % of I (Coryne bacterium): 90%
- antibacterial activity relative to standard drug ciprofloxacin (Escherichia coli): 1.5 times

Structure (SMILES): CC1=NN(CNc2ccc(O)cc2)C(=O)C1=NNn1c(-c2ccccc2)nc2ccccc2c1=O [QP3, 3-{2-[-1-{[(4-hydroxyphenyl)amino]methyl}-3-methyl-5-oxo-4,5-dihydro-1H-pyrazol-4-ylidene] hydrazin-1-yl}-2-phenyl-3,4-dihydroquinazolin-4-one]
- Selective Index (SI) (SI=IC50/MIC) [1]: 01.16

Structure (SMILES): O=C1NN=C(N=Cc2ccc(O)cc2O)C1=NNn1c(-c2ccccc2)nc2ccccc2c1=O [QSP3, 3-{2-[-3-[-[(2,4-dihydroxyphenyl)methylidene]amino]-5-oxo-4,5-dihydro-1H-pyrazol-4-ylidene] hydrazin-1-yl}-2-phenyl-3,4-dihydroquinazolin-4-one]
- Selective Index (SI) (SI=IC50/MIC) [1]: 08.35

Structure (SMILES): O=C1NN=C(N=Cc2ccccc2)C1=NNn1c(-c2ccccc2)nc2ccccc2c1=O [QSP1, 3-{2-[-5-oxo-3-[-(phenylmethylidene)amino]-4,5-dihydro-1H-pyrazol-4-ylidene]hydrazin-1-yl}-2-phenyl-3,4-dihydroquinazolin-4-one]
- Selective Index (SI) (SI=IC50/MIC) [1]: 10.92

Structure (SMILES): CC1=NN(CNC(=O)c2ccccc2)C(=O)C1=NNn1c(-c2ccccc2)nc2ccccc2c1=O [QP11, N-{[-3-methyl-5-oxo-4-[2-(4-oxo-2-phenyl-3,4-dihydroquinazolin-3-yl)hydrazin-1-ylidene]-4,5-dihydro-1H-pyrazol-1-yl]methyl}benzamide]
- B. lentus % of I (Bacillus lentus): 95%
- TB Activity MIC×10^-3 (MTB37RV) [2]: 06.49 ×10^-3 μM/ml
